Experimental data: ChEMBL document CHEMBL1671645, “Pharmacokinetics and absorption of posaconazole oral suspension under various gastric conditions in healthy volunteers” (Antimicrob Agents Chemother, 2009)

Columns and labels:
[1] = Tmax in healthy human at 200 mg QID, po administered as suspension for 7 days coadministered with nutritional supplement; type: ADME, organism-based; conditions: in vivo
Method in brief: (§1)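 Healthy volunteers given oral suspension (40 mg/ml) for 7 days, fasted or with nutritional supplement (Boost); four-way crossover, 14–21-day washout, nonfat snacks ≤800 cal/day allowed. On day 7 only the morning dose was given; plasma sampled predose to 168 h after it. LC-MS/MS (LLOQ 5.00 ng/ml). t1/2 = ln(2)/K from log-linear terminal slope; Tmax as median.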

[2] = Half life in healthy human at 400 mg administered as single dose suspension coadministered with nutritional supplement and 4 mg loperamide as two 2 mg tablets; type: ADME, organism-based; conditions: in vivo
Method in brief: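 Oral suspension (40 mg/ml) single dose with nutritional supplement plus loperamide 4 mg single dose, healthy volunteers, three-way crossover with 7–10-day washout. EDTA plasma drawn predose and 1–168 h postdose. LC-MS/MS assay (LLOQ 5.00 ng/ml). Noncompartmental parameters; Tmax reported as median (range).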

[3] = Apparent volume of distribution in fasted healthy human at 400 mg administered as single dose suspension 5 mins before consumption of high fat meal; type: ADME, organism-based; conditions: in vivo, read-out: Vc/F
Method in brief: (§2)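 In a crossover of 12 healthy subjects, each took a single 400 mg oral suspension dose 5 min before, midway through (about 10 min into a 20-min meal), or 20 min after a high-fat meal of about 50 g fat. Plasma was drawn 0–168 h and measured by LC-MS/MS. Parameters are noncompartmental, with AUC to the last measurable time.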

Homo sapiens [4] = test: Toxicity in healthy human assessed as adverse events at 400 mg administered as single dose suspension after consumption of high fat meal; type: organism-based; conditions: in vivo
Method in brief: (§3)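 Healthy volunteers monitored for adverse events, vital signs, clinical laboratory values and 12-lead ECG. Adverse events tabulated by body system or organ class and severity and summarized by treatment across the crossover regimens.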

[5] = Apparent volume of distribution in fasted healthy human at 400 mg administered as single dose suspension; type: ADME, organism-based; conditions: in vivo, read-out: Vc/F
[6] = Apparent total body clearance in fasted healthy human at 400 mg administered as single dose suspension after consumption of high fat meal; type: ADME, organism-based; conditions: in vivo; method in brief: as §2
[7] = AUC in fasted healthy human at 400 mg administered as single dose suspension 5 mins before consumption of high fat meal; type: ADME, organism-based; conditions: plasma; method in brief: as §2
[8] = Cmax in healthy human plasma at 400 mg administered as single dose suspension coadministered with nutritional supplement; type: ADME, organism-based; parameters: dose 400 mg
Method in brief: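 A three-way crossover in 13 healthy subjects gave one 400 mg oral suspension dose with a nutritional supplement, either alone, with metoclopramide 10 mg orally three times daily on the day before and the day of dosing, or with a single 4 mg dose of loperamide. Plasma was taken 0–168 h for LC-MS/MS. Analysis was noncompartmental.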

[9] = Half life in fasted healthy human at 400 mg administered as single dose suspension after consumption of high fat meal; type: ADME, organism-based; conditions: in vivo
Method in brief: (§4)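 Single oral suspension dose in healthy volunteers while fasting, 5 min before, midway through (about 10 min into a 20-min meal), or 20 min after a high-fat meal (approx 50 g fat); four-way crossover, 7–10-day washout. Plasma 0–168 h by LC-MS/MS (LLOQ 5.00 ng/ml). t1/2 = ln(2)/K; Tmax median.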

[10] = Tmax in fasted healthy human at 400 mg administered as single dose suspension coadministered with acidic carbonated beverage and proton pump inhibitor; type: ADME, organism-based; conditions: in vivo
Method in brief: (§5)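 Single oral suspension dose in fasting healthy volunteers, alone, with 12 oz ginger ale, after esomeprazole 40 mg once each morning days −2 to 1, or both; four-way crossover, 7–10-day washout. EDTA plasma 0–168 h. LC-MS/MS (LLOQ 5.00 ng/ml). t1/2 = ln(2)/K from terminal log-linear regression; Tmax median.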

Homo sapiens [11] = test: Toxicity in healthy human assessed as fatigue at 400 mg administered as single dose suspension coadministered with nutritional supplement and 10 mg metoclopramide; type: organism-based; conditions: in vivo
Method in brief: (§6)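 Three-way randomized crossover in 13 healthy volunteers with a 7- to 10-day washout. Each period was one 400-mg oral posaconazole suspension dose with a nutritional supplement. Metoclopramide 10 mg was given orally three times daily on the day before and the day of dosing; loperamide was a single 4 mg. Safety was assessed from adverse events, tabulated by body system and severity per treatment.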

Homo sapiens [12] = test: Toxicity in healthy human assessed as adverse events at 400 mg administered as single dose suspension coadministered with proton pump inhibitor; type: organism-based; parameters: scale not given: the % may be the effect or the level left; conditions: in vivo; method in brief: as §3
[13] = Apparent volume of distribution in fasted healthy human at 400 mg administered as single dose suspension after 20 mins after consumption of high fat meal; type: ADME, organism-based; conditions: in vivo, po; method in brief: as §2
Homo sapiens [14] = test: Toxicity in healthy human assessed as dizziness at 200 mg QID, po administered as suspension for 7 days coadministered with nutritional supplement; type: organism-based; conditions: in vivo, 168 h
Method in brief: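 Healthy volunteers (n = 12) took oral posaconazole suspension (40 mg/ml) with Boost at each dose for 7 days in a four-way randomized crossover with a 14- to 21-day washout. Subjects stayed fasted throughout, with nonfat snacks up to 800 cal/day allowed. Safety covered adverse events, vital signs, clinical labs and 12-lead ECG, with AEs tabulated by body system and severity per treatment.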

Homo sapiens [15] = test: Toxicity in healthy human assessed as fatigue at 400 mg administered as single dose suspension coadministered with nutritional supplement; type: organism-based; conditions: in vivo; method in brief: as §6
[16] = Half life in healthy human at 400 mg BID, po administered as suspension for 7 days coadministered with nutritional supplement; type: ADME, organism-based; conditions: in vivo; method in brief: as §1
Homo sapiens [17] = test: AUC in healthy human at 200 mg QID, po administered as suspension for 7 days coadministered with nutritional supplement; type: ADME, organism-based, Plasma; conditions: in vivo, 168 h
Method in brief: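 Twelve healthy subjects took oral suspension for 7 days as 400 mg BID or 200 mg QID, either fasting or with a Boost-type nutritional supplement, in a crossover with 14–21 day washouts. Nonfat snacks of 800 cal/day or less were allowed. Plasma was sampled 0–168 h after the day-7 morning dose only and analysed by LC-MS/MS. AUC is AUC_τ, normalized to dose.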

[18] = Half life in fasted healthy human at 400 mg administered as single dose suspension 5 mins before consumption of high fat meal; type: ADME, organism-based; conditions: in vivo; method in brief: as §4
[19] = Half life in healthy human at 200 mg QID, po administered as suspension for 7 days coadministered with nutritional supplement; type: ADME, organism-based; conditions: in vivo; method in brief: as §1
[20] = Cmax in fasted healthy human plasma at 400 mg administered as single dose suspension; type: ADME, organism-based; parameters: dose 400 mg
[21] = AUC in fasted healthy human at 400 mg administered as single dose suspension coadministered with acidic carbonated beverage and proton pump inhibitor; type: ADME, organism-based; conditions: plasma
Method in brief: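 This was a four-way crossover in 12 healthy subjects with 7–10 day washouts. Each took one fasting 400 mg oral suspension dose, with 12 oz ginger ale and/or esomeprazole 40 mg once each morning on days −2 to 1, with dosing on day 1. Plasma was sampled 0–168 h and measured by LC-MS/MS (LLOQ 5.00 ng/ml). Analysis was noncompartmental, with CL/F = dose/AUC_I and V/F = (CL/F)/K.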

[22] = Cmax in fasted healthy human plasma at 400 mg administered as single dose suspension after consumption of high fat meal; type: ADME, organism-based; parameters: dose 400 mg; method in brief: as §2
Homo sapiens [23] = test: Toxicity in healthy human assessed as adverse events at 400 mg administered as single dose suspension coadministered with nutritional supplement and 4 mg loperamide as two 2 mg tablets; type: organism-based; conditions: in vivo; method in brief: as §3
Homo sapiens [24] = test: Toxicity in healthy human assessed as adverse events at 400 mg BID, po administered as suspension for 7 days coadministered with nutritional supplement; type: organism-based; conditions: in vivo, 168 h; method in brief: as §3
[25] = Tmax in fasted healthy human at 400 mg administered as single dose suspension; type: ADME, organism-based; conditions: in vivo; method in brief: as §5

**Q.** Which Tmax [1] does the source give for `CC[C@@H]([C@H](C)O)n1ncn(-c2ccc(N3CCN(c4ccc(OC[C@@H]5CO[C@@](Cn6cncn6)(c6ccc(F)cc6F)C5)cc4)CC3)cc2)c1=O` [POSACONAZOLE] here?
**A.** 4 h

**Q.** And the half-life [2]?
**A.** 27.5 h

**Q.** And the Vd/F [3]?
**A.** 1900 L

**Q.** What about the Activity (Homo sapiens [4]) of the same compound?
**A.** 25%

**Q.** What about the Vd/F [5] of the same compound?
**A.** 3580 L

**Q.** And the CL/F [6]?
**A.** 395 mL/min

**Q.** What about the AUC at 5 min [7] of the same compound?
**A.** 10000 ng·h/mL

**Q.** And the Cmax [8]?
**A.** 303 ng/mL

**Q.** And the half-life [9]?
**A.** 22.6 h

**Q.** And the Tmax [10]?
**A.** 6 h

**Q.** What about the Activity (Homo sapiens [11]) of the same compound?
**A.** 15%

**Q.** And the Activity (Homo sapiens [12])?
**A.** 25%

**Q.** And the Vd/F [13]?
**A.** 757 L

**Q.** What about the Activity (Homo sapiens [14]) of the same compound?
**A.** 33%

**Q.** And the Activity (Homo sapiens [15])?
**A.** 15%

**Q.** What about the half-life [16] of the same compound?
**A.** 29.5 h

**Q.** And the AUC (Homo sapiens [17])?
**A.** 112000 ng·h/mL

**Q.** What about the half-life [18] of the same compound?
**A.** 23.9 h

**Q.** What about the half-life [19] of the same compound?
**A.** 27.8 h

**Q.** What about the Cmax [20] of the same compound?
**A.** 151 ng/mL

**Q.** What about the AUC [21] of the same compound?
**A.** 4180 ng·h/mL

**Q.** What about the Cmax [22] of the same compound?
**A.** 544 ng/mL

**Q.** What about the Activity (Homo sapiens [23]) of the same compound?
**A.** 38%

**Q.** And the Activity (Homo sapiens [24])?
**A.** 75%

**Q.** What about the Tmax [25] of the same compound?
**A.** 5 h
